Assay results pooled from the literature.
Protocols differ between the studies behind these lines.
Matrix: plasma

The half-life of CC(C)n1cc(C#N)c2cc(-n3cc(C(=O)O)cn3)ccc21 is reported as 13.3 h (human; oral; 200 mg; single dose, fasted, healthy volunteers).
With CS(=O)(=O)CCC#N the half-life was 24.7 h (human; oral; 1000 mg; multiple doses, once daily).
CC(C)(O)c1ccccc1-c1ccc2[nH]c(/C=C/c3ccc(C(F)(F)F)cc3)nc2c1 has a half-life of 85.9 h (male human; oral; 225 mg; single dose, fasted, healthy volunteers).
For COc1cc(C(=O)NC2CCN(C)CC2)c(F)cc1Nc1ncc(C(F)(F)F)c(Oc2cccc3c2C(=O)N(C)C3)n1, the half-life was 21.6 h (human; oral; 300 mg; multiple doses, once daily, patients).
For c1cnc2ccc(Nc3nc(NC4CC4)c4nc[nH]c4n3)cc2c1, the half-life was 2.1 h (human; oral; 200 mg/m²; patients).
C[C@@H](Nc1cc(F)cc(F)c1)c1cc(C(=O)N(C)C)cc2c(=O)cc(N3CCOCC3)oc12 has a half-life of 3.33 h (human; oral; 120 mg; single dose, patients).
The half-life of CCNCCCNC/C=C\CNCCCNCC is reported as 0.14 h (human; intravenous; 200 mg; patients, infusion).
The half-life of Cn1cc(-c2ccc(S(=O)(=O)[C@@H]3C[C@@H](C(=O)NC4(C#N)CC4)N(C(=O)C4(C(F)(F)F)CC4)C3)c(C(F)(F)F)c2)cn1 is reported as 10.2 h (human; oral; 30 mg; single dose, fasted, healthy volunteers).
The half-life of NS(=O)(=O)NCCNc1nonc1C(=NO)Nc1ccc(F)c(Br)c1 is reported as 3.3 h (human; oral; 600 mg; multiple doses, twice daily, steady state, patients).
With COCCOc1cnc2ccn([C@H](C)c3nnc4c(F)cc(-c5cnn(C)c5)cn34)c(=O)c2c1 the half-life was 8.3 h (human; oral; 200 mg; multiple doses, once daily, patients).
The half-life of CO[C@H]1CC[C@H](N2C(=O)CNc3ncc(-c4ccc(C(C)(C)O)nc4)nc32)CC1 is reported as 5.57 h (human; oral; 30 mg; patients).
C#C[C@]1(COP(=O)(O)OP(=O)(O)OP(=O)(O)O)O[C@@H](n2cnc3c(N)nc(F)nc32)C[C@@H]1O has a half-life of 143 h (human; oral; 400 mg; single dose).
The half-life of CC(C)(Sc1ccncc1-c1ccc(C#N)c2ccccc12)C(=O)O is reported as 13.8 h (male human; oral; 20 mg; single dose, fed, healthy volunteers).
COc1ccc([C@@H]2CN(C(=O)[C@@H](O)CO)C[C@@]2(C)[C@@H](C)O)cc1OC1CN(c2ccc(C)cn2)C1 gave a half-life of 11.9 h (human; oral; 5 mg; single dose, healthy volunteers).
With CC(C)[C@](O)(c1ccc2cc(OC(F)F)c(OC(F)F)cc2c1)c1c[nH]nn1 the half-life was 6.8 h (female human; oral; 750 mg; single dose).
For CO[C@H]1/C=C\C=C(/C)C(=O)NC2=CC(=O)C(NCCN(C)C)=C(C[C@@H](C)C[C@H](OC)[C@H](O)[C@@H](C)/C=C(\C)[C@@H]1OC(N)=O)C2=O, the half-life was 22.3 h (human; intravenous; patients, infusion).
CO[C@@H]1[C@H](OC(=O)N2CC(CCN3CCOCC3)C2)CC[C@]2(CO2)[C@H]1[C@@]1(C)O[C@@H]1CC=C(C)C has a half-life of 0.56 h (human; subcutaneous; 0.6 mg; single dose, healthy volunteers).
